≈ marks a conversion by molar mass, not a printed value. Calls of active or inactive are those of the source. No cut-off for these calls is given here.
Key:
HeLa = assay: Cytotoxicity against human HeLa cells by MTT assay; format: cell-based
Bacillus anthracis [1] = assay: Antibacterial activity against Bacillus anthracis Sterne by broth microdilution method; format: functional
DnaC helicase = molecular target: T1, DnaC helicase (Staphylococcus aureus, UniProt Q9AQH7); assay: Inhibition of Staphylococcus aureus Smith DNA helicase DnaC assessed as strand unwinding after 30 mins by FRET assay
T1 sequence (Q9AQH7 whole entry): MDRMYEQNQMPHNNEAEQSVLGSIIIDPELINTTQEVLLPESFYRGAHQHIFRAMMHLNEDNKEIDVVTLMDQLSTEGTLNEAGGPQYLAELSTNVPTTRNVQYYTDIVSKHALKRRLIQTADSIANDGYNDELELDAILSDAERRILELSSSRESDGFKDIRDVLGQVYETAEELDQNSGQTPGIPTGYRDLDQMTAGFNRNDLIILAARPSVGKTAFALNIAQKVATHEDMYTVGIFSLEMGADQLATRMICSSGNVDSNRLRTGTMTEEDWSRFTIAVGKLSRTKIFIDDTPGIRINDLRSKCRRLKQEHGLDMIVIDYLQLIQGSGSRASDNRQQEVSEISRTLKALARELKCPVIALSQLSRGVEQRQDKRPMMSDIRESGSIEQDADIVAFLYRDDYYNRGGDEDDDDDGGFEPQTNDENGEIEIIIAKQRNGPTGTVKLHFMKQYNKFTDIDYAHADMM

Staphylococcus aureus [2] = assay: Antibacterial activity against Staphylococcus aureus Smith by broth microdilution method; format: functional
Bacillus subtilis [3] = assay: Inhibition of Bacillus subtilis class C DNA polymerase 3
Method in brief: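 B. subtilis Pol IIIC polymerase assay in 96-well format on DNase-activated chromosomal DNA substrate, which needs no helicase function.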

Bacillus anthracis [4] = assay: Antibacterial activity against permeabilized polA-deficient Bacillus anthracis Sterne assessed as inhibition of DNA replication by cell based assay; format: functional, organism-based
Method in brief: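 ATP-dependent DNA replication measured in permeabilized ΔpolA B. anthracis Sterne cells by a modified Brown et al. method, testing whether compounds block an intact replisome.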

Bacillus anthracis [5] = assay: Inhibition of Bacillus anthracis DNA helicase DnaB by competitive inhibition assay in presence of ATP
Method in brief: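 Helicase FRET unwinding kinetics with B. anthracis enzyme, varying both ATP (0.625, 1.25, 2.5 mM and higher) and inhibitor concentrations; analysed by Dixon plot (1/V vs [I]).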

Escherichia coli [6] = assay: Antibacterial activity against TolC deficient Escherichia coli 701 by broth microdilution method; format: functional
[7] = test system: Geobacillus stearothermophilus; assay: Antibacterial activity against Bacillus stearothermophilus ATCC 12980 by broth microdilution method; format: functional
Bacillus subtilis [8] = assay: Antibacterial activity against Bacillus subtilis BD54 by broth microdilution method; format: functional
Bacillus licheniformis = assay: Antibacterial activity against Bacillus licheniformis ATCC 14580 by broth microdilution method; format: functional; settings: DSM 13=ATCC 14580
Bacillus subtilis [9] = assay: Inhibition of Bacillus subtilis DNA gyrase up to 50 uM by gel mobility assay
Method in brief: (§1)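 B. subtilis DNA gyrase activity measured by a published gel mobility assay; compounds tested up to 50 μM.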

[10] = Selectivity ratio of IC50 for Staphylococcus aureus Smith DNA helicase DnaC to IC50 for Bacillus anthracis DNA helicase DnaB
Escherichia coli [11] = assay: Antibacterial activity against Escherichia coli 700 expressing […] gene by broth microdilution method; format: functional
Bacillus thuringiensis = assay: Antibacterial activity against Bacillus thuringiensis ATCC 10792 by broth microdilution method; format: functional
Bacillus anthracis [12] = assay: Inhibition of single strand DNA-stimulated ATPase activity of Bacillus anthracis DNA helicase DnaB at 100 uM
Method in brief: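 ssDNA-stimulated ATPase of B. anthracis helicase assayed with 100 μM inhibitor, 0.5 mM ATP and 200 pmole M13mp19 single-stranded DNA.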

Bacillus anthracis [13] = assay: Antibacterial activity against Bacillus anthracis Sterne at 4 times MIC within 5.5 hrs; format: functional, organism-based
Staphylococcus aureus [14] = assay: Antibacterial activity against Staphylococcus aureus ATCC 25923 by broth microdilution method; format: functional
Enterococcus faecalis [15] = assay: Antibacterial activity against vancomycin-resistant Enterococcus faecalis ATCC 51575 by broth microdilution method; format: functional
Staphylococcus aureus [16] = assay: Antibacterial activity against methicillin-resistant Staphylococcus aureus isolate 1094 by broth microdilution method; format: functional
Enterococcus faecalis [17] = assay: Antibacterial activity against Enterococcus faecalis ATCC 29212 by broth microdilution method; format: functional
Bacillus cereus = assay: Antibacterial activity against Bacillus cereus ATCC 4342 by broth microdilution method; format: functional
[18] = Inhibition of Bacillus anthracis DNA helicase DnaB by Dixon plot analysis in presence of annealed oligonucleotide substrate
Method in brief: (§2)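 FRET strand-unwinding assay with purified B. anthracis helicase, 6-FAM/BHQ1 annealed 60-mer duplex, pH 7.9 Tris, 2 mM MgCl2, 25 mM NaCl, 0.01% Triton X-100, 2.5 mM ATP, room temperature 30 min. Oligo substrate and inhibitor concentrations varied; Ki taken from a Dixon plot.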

Bacillus anthracis [19] = assay: Inhibition of Bacillus anthracis DNA helicase DnaB by Lineweaver-Burke plot analysis in presence of DNA substrate; method in brief: as §2
Priestia megaterium = assay: Antibacterial activity against Bacillus megaterium ATCC 12872 by broth microdilution method; format: functional
[20] = Inhibition of Bacillus subtilis DNA gyrase by gel mobility assay; method in brief: as §1

| Structure (SMILES) | CC50 (HeLa) [µM] | MIC (Bacillus anthracis [1]) [µM] | IC50 (DnaC helicase) [µM] | MIC (Staphylococcus aureus [2]) [µM] | IC50 (Bacillus anthracis [4]) [µM] | further results |
| --- | --- | --- | --- | --- | --- | --- |
| Cc1ccc(C)n1-c1ccc(SCC(=O)O)cc1 | > 100 | > 100 | 4 | > 100 |  |  |
| COc1cc(C(=O)Nc2nc3ccc(S(=O)(=O)N4CCOCC4)cc3s2)cc(OC)c1OC | 70 | > 100 | 15 | > 100 | > 100 | inhibition (Bacillus subtilis [3]): inactive |
| Oc1ccc(O)c(-c2ccc(-c3nnc(S)o3)o2)c1 | 66 | 25 (≈ 6.91 µg/mL) | > 100 | > 100 | > 100 |  |
| Cc1c(CCC(=O)O)c(=O)oc2c(C)c(OCc3ccc(Br)cc3F)ccc12 | > 100 | 10 (≈ 4.49 µg/mL) | 180 | > 100 | 25 | inhibition (Bacillus anthracis [5]): Active; MIC (Escherichia coli [6]): > 45 µg/mL; MIC [7]: 5.6 µg/mL (≈ 12.5 µM); MIC (Bacillus subtilis [8]): 4.2 µg/mL (≈ 9.35 µM); MIC (Bacillus licheniformis): 2.8 µg/mL (≈ 6.23 µM); inhibition (Bacillus subtilis [9]): inactive; Ratio IC50 [10]: 2; MIC (Escherichia coli [11]): > 45 µg/mL; MIC (Bacillus thuringiensis): 2.8 µg/mL (≈ 6.23 µM); inhibition (Bacillus anthracis [12]): 16%; Activity (Bacillus anthracis [13]): Active; MIC (Staphylococcus aureus [14]): 11.2 µg/mL (≈ 24.9 µM); MIC (Enterococcus faecalis [15]): > 45 µg/mL; MIC (Staphylococcus aureus [16]): > 45 µg/mL; MIC (Enterococcus faecalis [17]): > 45 µg/mL; MIC (Bacillus cereus): 2.8 µg/mL (≈ 6.23 µM); Ki [18]: 8 µM; inhibition (Bacillus anthracis [19]): Active; MIC (Priestia megaterium): > 45 µg/mL |
| CCC1(C)Cc2ccccc2-c2[nH]c3nnc(S)n3c(=O)c21 (centres undefined) | 80 | 30 (≈ 9.37 µg/mL) | > 100 | > 100 | 27 |  |
| Cn1c(SCc2cc(=O)oc3cc(O)c(O)cc23)nc2ccccc21 | 35 | 55 (≈ 19.5 µg/mL) | 15 | 23 (≈ 8.15 µg/mL) | 100 | Ratio IC50 [10]: 2 |
| Cc1c(Cc2ccccc2)c(=O)oc2c(O)c(O)ccc12 | 10 | 20 (≈ 5.65 µg/mL) | 42 | 24 (≈ 6.78 µg/mL) | 10 | Ratio IC50 [10]: 2 |
| COc1ccc(Nc2nc(N)nc(-c3cc4ccccc4o3)n2)cc1 | 4 | > 100 | 21 | > 100 | > 100 |  |
| COc1cc(/C=C2\SC(=S)N(c3cccc(Cl)c3)C2=O)cc(OC)c1O | > 100 | > 100 | 3 | > 100 | 30 |  |
| CCOc1ccccc1C(=O)Nc1nc2ccc(S(N)(=O)=O)cc2s1 | 10 | > 100 | 56 | > 100 | > 100 | inhibition (Bacillus subtilis [3]): inactive |
| Cc1c(CCC(=O)O)c(=O)oc2c(C)c(OCc3cccc4ccccc34)ccc12 | 6 | 6 (≈ 2.41 µg/mL) | 65 | > 100 | 107 | MIC (Escherichia coli [6]): > 40 µg/mL; MIC [7]: 5 µg/mL (≈ 12.4 µM); MIC (Bacillus subtilis [8]): 15.1 µg/mL (≈ 37.5 µM); MIC (Bacillus licheniformis): 2.5 µg/mL (≈ 6.21 µM); inhibition (Bacillus subtilis [9]): inactive; Ratio IC50 [10]: 2; MIC (Escherichia coli [11]): > 40 µg/mL; MIC (Bacillus thuringiensis): 2.5 µg/mL (≈ 6.21 µM); MIC (Staphylococcus aureus [14]): 2.5 µg/mL (≈ 6.21 µM); MIC (Enterococcus faecalis [15]): > 40 µg/mL; MIC (Staphylococcus aureus [16]): 5 µg/mL (≈ 12.4 µM); MIC (Enterococcus faecalis [17]): > 40 µg/mL; MIC (Bacillus cereus): 2.5 µg/mL (≈ 6.21 µM); MIC (Priestia megaterium): > 40 µg/mL |
| Nn1c(Cc2ccccc2F)nnc1SCc1cc(=O)oc2cc(O)c(O)cc12 | > 100 | > 100 | 15 | > 100 | 100 | Ratio IC50 [10]: 2 |
| CO[C@@H]1[C@@H](OC(=O)c2ccc(C)[nH]2)[C@@H](O)[C@@H](Oc2ccc3c(O)c(NC(=O)c4c[nH]c(C(=O)Nc5c(O)c6ccc(O[C@H]7OC(C)(C)[C@H](OC)[C@@H](OC(=O)c8ccc(C)[nH]8)[C@H]7O)c(C)c6oc5=O)c4C)c(=O)oc3c2C)OC1(C)C [COUMERMYCIN] |  |  |  |  |  | IC50 [20]: < 1 µM |
| COc1cc(/C=C2\SC(=S)N(c3cccc(C(F)(F)F)c3)C2=O)cc(OC)c1O | > 100 | > 100 | 4 | > 100 | 95 |  |
| Cc1noc(NS(=O)(=O)c2ccc(NC(=O)CSc3nnc(-c4ccccc4)c(-c4ccccc4)n3)cc2)c1C | 68 | 50 (≈ 28.6 µg/mL) | 47 | 75 (≈ 43 µg/mL) | 61 | MIC (Escherichia coli [6]): 28.7 µg/mL (≈ 50.1 µM); MIC [7]: 57.3 µg/mL (≈ 100 µM); MIC (Bacillus subtilis [8]): > 60 µg/mL; MIC (Bacillus licheniformis): 57.3 µg/mL (≈ 100 µM); inhibition (Bacillus subtilis [9]): inactive; MIC (Escherichia coli [11]): > 60 µg/mL; MIC (Bacillus thuringiensis): 57.3 µg/mL (≈ 100 µM); MIC (Staphylococcus aureus [14]): 43 µg/mL (≈ 75.1 µM); MIC (Enterococcus faecalis [15]): > 60 µg/mL; MIC (Staphylococcus aureus [16]): 57.3 µg/mL (≈ 100 µM); MIC (Enterococcus faecalis [17]): > 60 µg/mL; MIC (Bacillus cereus): 57.3 µg/mL (≈ 100 µM); MIC (Priestia megaterium): 57.3 µg/mL (≈ 100 µM) |
| COc1cc(/C=C2\SC(=S)N(c3ccc([N+](=O)[O-])cc3)C2=O)cc(OC)c1O | 11 | > 100 | 0.7 | > 100 |  |  |
| Cc1ccc(C)n1-c1ccc(C(=O)O)c(O)c1 | > 100 | 50 (≈ 11.6 µg/mL) |  | 50 (≈ 11.6 µg/mL) | > 100 |  |
| Cc1nc(-c2c[nH]c(C(=O)O)c2)cs1 | > 100 | > 100 | 12 | > 100 | > 100 |  |
| COc1cc(/C=C2\SC(=S)N(c3ccc(Cl)cc3)C2=O)cc(OC)c1O | > 100 | > 100 | 2 | > 100 | 73 |  |
